Laboratory results reported in ChEMBL document CHEMBL1125559, “Analogues of platelet activating factor. 7. Bis-aryl amide and bis-aryl urea receptor antagonists of PAF” (J Med Chem, 1992).

Experiments:
Mus musculus [1] = experiment: Compound was evaluated for PAF-induced lethality in mouse (intraperitoneally at a dose of 1.0 mg/kg in saline 0.5 hr before lethal intravenous PAF challenge 75-150 mg/kg); type: ADME, organism-based; set-up: dose 1 mg/kg, route intraperitoneal; conditions: in vivo
How it was run: (§1)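 Female Swiss-Webster mice (20-25 g) received test compound ip in saline (10 mL/Kg); controls got saline alone. The PAF dose was chosen daily from small pilot groups. Survival was scored at 1.5 h and recorded as dead/total.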

Oryctolagus cuniculus [2] = species on record: Oryctolagus cuniculus; experiment: Concentration required to inhibit PAF (5*10e-8 M) induced platelet aggregation in rabbit platelet rich plasma(PRP) by 50%; type: functional, organism-based
How it was run: (§2)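 Rabbit PRP came from blood spun at 800 rpm for 15 min at room temperature, with platelet counts of 350 000–550 000/µL. PRP was equilibrated 1–2 min at 37 °C in an aggregometer. It was preincubated 5 min with test compound (final 10^-8 to 10^-5 M; methanol stock diluted in saline) or saline, then challenged with L-C16-PAF. IC50 was taken from concentration–response curves of aggregation magnitude and averaged over separate determinations.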

Mus musculus [3] = experiment: Compound was evaluated for PAF-induced lethality in mouse (intraperitoneally at a dose of 1.0 mg/kg in saline 0.5 hr before lethal intravenous PAF challenge 75-150 mg/kg); 9/23; type: ADME, organism-based; set-up: dose 1 mg/kg, route intravenous; conditions: in vivo; how it was run: as §1
Mus musculus [4] = experiment: Compound was evaluated for PAF-induced lethality in mouse (intraperitoneally at a dose of 1.0 mg/kg in saline 0.5 hr before lethal intravenous PAF challenge 75-150 mg/kg); 4/12; type: ADME, organism-based; set-up: dose 1 mg/kg; conditions: in vivo; how it was run: as §1
Mus musculus [5] = experiment: Compound was evaluated for PAF-induced lethality in mouse (intraperitoneally at a dose of 1.0 mg/kg in saline 0.5 hr before lethal intravenous PAF challenge 75-150 mg/kg); 9/24; type: ADME, organism-based; set-up: dose 1 mg/kg; conditions: in vivo; how it was run: as §1
Mus musculus [6] = experiment: Compound was evaluated for PAF-induced lethality in mouse (intraperitoneally at a dose of 1.0 mg/kg in saline 0.5 hr before lethal intravenous PAF challenge 75-150 mg/kg); 5/12; type: ADME, organism-based; set-up: dose 1 mg/kg, route intravenous; conditions: in vivo; how it was run: as §1
Mus musculus [7] = experiment: Compound was evaluated number of mouse dead out of total (intraperitoneally at a dose of 1.0 mg/kg in saline 0.5 hr before lethal intravenous PAF challenge 75-150 mg/kg)''; 6/12; type: ADME, organism-based; set-up: dose 1 mg/kg, route intravenous; conditions: in vivo; how it was run: as §1
Oryctolagus cuniculus [8] = species on record: Oryctolagus cuniculus; experiment: Concentration required to inhibit PAF (5*10e-8 M) induced platelet aggregation in rabbit platelet rich plasma(PRP) by 50% at 10 uM; type: functional
Mus musculus [9] = experiment: Compound was evaluated for PAF-induced lethality in mouse (intraperitoneally at a dose of 1.0 mg/kg in saline 0.5 hr before lethal intravenous PAF challenge 75-150 mg/kg); 11/13; type: ADME, organism-based; set-up: dose 1 mg/kg; conditions: in vivo; how it was run: as §1
Mus musculus [10] = experiment: Compound was evaluated for PAF-induced lethality in mouse (intraperitoneally at a dose of 1.0 mg/kg in saline 0.5 hr before lethal intravenous PAF challenge 75-150 mg/kg); 14/24; type: ADME, organism-based; set-up: dose 1 mg/kg; conditions: in vivo; how it was run: as §1
Oryctolagus cuniculus [11] = species on record: Oryctolagus cuniculus; experiment: Concentration required to inhibit PAF (5*10e-8 M) induced platelet aggregation in rabbit platelet rich plasma(PRP) by 50% at 10 uM; NI= No inhibition; type: functional, organism-based
Mus musculus [12] = experiment: Compound was evaluated for PAF-induced lethality in mouse (intraperitoneally at a dose of 1.0 mg/kg in saline 0.5 hr before lethal intravenous PAF challenge 75-150 mg/kg); 12/39; type: ADME, organism-based; set-up: dose 1 mg/kg; conditions: in vivo; how it was run: as §1
Oryctolagus cuniculus [13] = species on record: Oryctolagus cuniculus; experiment: Concentration required to inhibit PAF (5*10e-7 M) induced platelet aggregation in rabbit platelet rich plasma(PRP) by 50%; type: functional, organism-based; how it was run: as §2

| Compound | Lethality (Mus musculus [1]) [%] | IC50 (Oryctolagus cuniculus [2]) [nM] | also measured |
| --- | --- | --- | --- |
| CCCCCCCCCCCCCCOc1ccc(C)cc1CN(C(C)=O)c1cccc(C[n+]2csc(C)c2)c1.[Br-] | 39 | 1500 | Dead/total (Mus musculus [3]): 9 |
| CCCCCCCCCCCCCCOc1ccc(N(Cc2cccc(C[n+]3csc(C)c3)c2)C(C)=O)cc1 |  | 1000 |  |
| CCCCCCCCCCCCCCOc1cccc(C(=O)Nc2cccc(C[n+]3csc(C)c3)c2)c1 |  | 4200 |  |
| CCCCCCCCCCCCCCOc1cc(CN(C(C)=O)c2cccc(C[n+]3csc(C)c3)c2)ccc1OC.[Br-] | 27 | 370 | Dead/total (Mus musculus [4]): 4 |
| CCCCCCCCCCCCCCCCOc1ccc(OCC(=O)Nc2cccc(C[n+]3csc(C)c3)c2)cc1 |  | 5000 |  |
| CCCCCCCCCCCCCCOc1ccc(CN(C(C)=O)c2cccc(C[n+]3csc(C)c3)c2)cc1.[Br-] | 38 | 260 | Dead/total (Mus musculus [5]): 9 |
| CCCCCCCCCCCCCCOc1ccc(CCC(=O)Nc2cccc(C[n+]3csc(C)c3)c2)cc1.[Br-] | 50 | 7300 | Dead/total (Mus musculus [6]): 5 |
| Cc1nnc2n1-c1sc(CCC(=O)N3CCOCC3)cc1C(c1ccccc1Cl)=NC2 [APAFANT] |  | 340 |  |
| CCCCCCCCCCCCCCOc1ccc(CC(=O)Nc2cccc(C[n+]3csc(C)c3)c2)cc1.[Br-] | 50 | 310 | Dead/total (Mus musculus [7]): 6 |
| CCCCCCCCCCCCCCCCOc1ccc(CC(=O)Nc2cccc(C[n+]3csc(C)c3)c2)cc1 |  | 5300 |  |
| CCCCCCCCCCCCCCOc1cccc(CC(=O)Nc2ccccc2C[n+]2csc(C)c2)c1.[Br-] |  |  | Inhibition (Oryctolagus cuniculus [8]): 23% |
| CCCCCCCCCCCCCCOc1c(CN(C(C)=O)c2cccc(C[n+]3csc(C)c3)c2)cccc1OC.[Br-] | 85 | 2500 | Dead/total (Mus musculus [9]): 11 |
| CCCCCCCCCCCCCCOc1ccc(NC(=O)c2cccc(C[n+]3csc(C)c3)c2)cc1 |  | 2700 |  |
| CCCCCCCCCCCCCCOc1ccc(CCCN(C(C)=O)c2cccc(C[n+]3csc(C)c3)c2)cc1.[Br-] | 58 | 3100 | Dead/total (Mus musculus [10]): 14 |
| CCCCCOc1c(OC)cc(CN(C(C)=O)c2cccc(C[n+]3csc(C)c3)c2)cc1OC |  | 2300 |  |
| CCCCCCCCCCCCCCOc1ccc(CNC(=O)c2cccc(C[n+]3csc(C)c3)c2)cc1OC |  | 960 |  |
| CCCCCCCCCCCCCCOc1cc(CN(C(C)=O)c2cccc(C[n+]3csc(C)c3)c2)cc(OC)c1 |  | 960 |  |
| CCCCCCCCCCCCCCOc1ccc(CN(C(C)=O)c2cccc(C[n+]3csc(C)c3)c2)cc1OC |  | 320 |  |
| CCCCCCCCCCCCCCOc1ccc(C(=O)Nc2cccc(C[n+]3csc(C)c3)c2)cc1 |  | 5900 |  |
| CCCCCCCCCCCCCCOc1ccc(CC(=O)Nc2ccccc2C[n+]2csc(C)c2)cc1.[Br-] |  |  | IC50 (Oryctolagus cuniculus [11]): Not Active |
| CCCCCCCCCCCCCCOc1c(C)cc(CN(C(C)=O)c2cccc(C[n+]3csc(C)c3)c2)cc1C |  | 710 |  |
| CCCCCCCCCCCCCCOc1ccc(CNC(=O)c2ccc(C[n+]3csc(C)c3)cc2)cc1.[Br-] | 31 | 2900 | Dead/total (Mus musculus [12]): 12 |
| CCCCCCCCCCCCCCOc1ccc(CCN(C(C)=O)c2cccc(C[n+]3csc(C)c3)c2)cc1 |  |  | IC50 (Oryctolagus cuniculus [13]): 4300 nM |
